Reference: ChEMBL document CHEMBL4334451, “Natural Alkaloid Berberine Activity against Pseudomonas aeruginosa MexXY-Mediated Aminoglycoside Resistance: In Silico and in Vitro Studies” (J Nat Prod, 2019)
Activity calls are given as the source filed them. No cut-off for these calls is given here.

Legend:
Assay type in all cases: protein-complex assay
[1] = biological target: T1, MexXY/OprM (Pseudomonas aeruginosa (strain ATCC 15692 / DSM 22644 / CIP 104116 / JCM14847 / LMG 12228 / 1C / PRS 101 / PAO1)) (UniProt Q51487+Q9ZNG9+Q9ZNG8); assay: Inhibition of MexXY/OPRM in Pseudomonas aeruginosa C93 assessed as reduction in bacterial resistance to tobramycin by measuring tobramycin MIC at 80 ug/ml incubated for 24 to 48 hrs by broth microdilution method (reference value: >128 ug/ml)
How it was run: (§1)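 Broth microdilution per CLSI, with P. aeruginosa ATCC 27853 as reference strain, in 2-fold dilution series. Plates were incubated at 37°C and read for visible growth at 24 and 48 h. Berberine stock was in 50% DMSO/50% methanol, with final DMSO kept near 1%. Berberine was tested at 10–320 µg/ml, alone or at a fixed level with serial tobramycin.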

[2] = biological target: T1, MexXY/OprM (Pseudomonas aeruginosa (strain ATCC 15692 / DSM 22644 / CIP 104116 / JCM14847 / LMG 12228 / 1C / PRS 101 / PAO1)); assay: Inhibition of MexXY/OPRM in Pseudomonas aeruginosa C104 assessed as reduction in bacterial resistance to tobramycin by measuring tobramycin MIC at 80 ug/ml incubated for 24 to 48 hrs by broth microdilution method (reference value: 32 ug/ml)
[3] = biological target: T1, MexXY/OprM (Pseudomonas aeruginosa (strain ATCC 15692 / DSM 22644 / CIP 104116 / JCM14847 / LMG 12228 / 1C / PRS 101 / PAO1)); assay: Inhibition of MexXY/OPRM in Pseudomonas aeruginosa C95 assessed as reduction in bacterial resistance to tobramycin by measuring increase in tobramycin-mediated bactericidal activity at 80 ug/ml in presence of 1XMIC to 2XMIC tobramycin measured after 2 hrs by Time-kill curve analysis
[4] = biological target: T1, MexXY/OprM (Pseudomonas aeruginosa (strain ATCC 15692 / DSM 22644 / CIP 104116 / JCM14847 / LMG 12228 / 1C / PRS 101 / PAO1)); assay: Inhibition of MexXY/OPRM in Pseudomonas aeruginosa C60 assessed as bacterial growth up to 320 ug/ml incubated for 24 to 48 hrs by broth microdilution method
How it was run: (§2)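 Broth microdilution following CLSI guidelines, with P. aeruginosa ATCC 27853 as reference strain. Berberine was tested at 2-fold concentrations from 10 to 320 µg/ml, dissolved in 50% DMSO/50% methanol, with the top concentration set to keep final DMSO close to 1%. Plates were incubated at 37°C and read for visible growth at 24 and 48 h.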

[5] = biological target: T1, MexXY/OprM (Pseudomonas aeruginosa (strain ATCC 15692 / DSM 22644 / CIP 104116 / JCM14847 / LMG 12228 / 1C / PRS 101 / PAO1)); assay: Inhibition of MexXY/OPRM in Pseudomonas aeruginosa C70 assessed as bacterial growth up to 320 ug/ml incubated for 24 to 48 hrs by broth microdilution method; how it was run: as §2
[6] = biological target: T1, MexXY/OprM (Pseudomonas aeruginosa (strain ATCC 15692 / DSM 22644 / CIP 104116 / JCM14847 / LMG 12228 / 1C / PRS 101 / PAO1)); assay: Inhibition of MexXY/OPRM in Pseudomonas aeruginosa C73 assessed as bacterial growth up to 320 ug/ml incubated for 24 to 48 hrs by broth microdilution method; how it was run: as §2
[7] = biological target: T1, MexXY/OprM (Pseudomonas aeruginosa (strain ATCC 15692 / DSM 22644 / CIP 104116 / JCM14847 / LMG 12228 / 1C / PRS 101 / PAO1)); assay: Inhibition of MexXY/OPRM in Pseudomonas aeruginosa C86 assessed as bacterial growth up to 320 ug/ml incubated for 24 to 48 hrs by broth microdilution method; how it was run: as §1
[8] = biological target: T1, MexXY/OprM (Pseudomonas aeruginosa (strain ATCC 15692 / DSM 22644 / CIP 104116 / JCM14847 / LMG 12228 / 1C / PRS 101 / PAO1)); assay: Inhibition of MexXY/OPRM in Pseudomonas aeruginosa C103 assessed as bacterial growth up to 320 ug/ml incubated for 24 to 48 hrs by broth microdilution method; how it was run: as §2

Compound: COc1ccc2cc3[n+](cc2c1OC)CCc1cc2c(cc1-3)OCO2 [BERBERINE]
- MIC [1]: 64 µg/mL
- MIC [2]: 8 µg/mL
- inhibition [3]: Active
- inhibition [4]: inactive
- inhibition [5]: inactive
- inhibition [6]: inactive
- inhibition [7]: inactive
- inhibition [8]: inactive
